Holding throughout (format): functional
One experiment concerns Enterococcus faecalis. As to the kind of experiment: Minimal inhibitory concentration against Streptococcus faecalis. The essentials:
(§1)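 Microtiter broth dilution MIC assay. Strains: S. aureus, S. faecalis, E. coli, P. vulgaris and C. albicans were wild-type clinical isolates; S. cerevisiae ATCC 7752, A. fumigatus ATCC 28212, A. niger ATCC 16404 and M. mucedo ATCC 7941.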

The subject of another experiment is Staphylococcus aureus. As to the kind of experiment: Minimal inhibitory concentration against Staphylococcus aureus. The essentials: as §1
The next experiment concerns Proteus vulgaris. The experiment can be described thus: Minimal inhibitory concentration against Proteus vulgaris. The essentials: as §1
A further experiment relates to Escherichia coli. The experiment can be described thus: Minimal inhibitory concentration against Escherichia coli. Summed up: as §1
The subject of the next experiment is Aspergillus fumigatus. As to the kind of experiment: Minimal inhibitory concentration against Aspergillus fumigatus. Summed up: as §1
Another experiment deals with Candida albicans. As to the kind of experiment: Minimal inhibitory concentration against Candida albicans. The essentials:
as §1

The test system of another experiment is Aspergillus niger. As to the kind of experiment: Minimal inhibitory concentration against Aspergillus niger. The essentials:
as §1

In the next experiment the test system is Saccharomyces cerevisiae. As to the kind of experiment: Minimal inhibitory concentration against Saccharomyces cerevisiae. The essentials:
as §1

A further experiment relates to Mucor mucedo. As to the kind of experiment: Minimal inhibitory concentration against Mucor mucedo. Summed up:
as §1

SMILES strings stand for the structures.

What is called MIC is the smallest concentration in the dilution series that meets the test's criterion for growth inhibition.

`CCCCCCCCCCCCCOC(=O)C[C@H](C[N+](C)(C)C)OC(=O)CCCCCCC.[Cl-]`: the MIC in the experiment with Enterococcus faecalis was 6.25 µg/mL; in the experiment with Staphylococcus aureus, 6.25 µg/mL; in the experiment on Proteus vulgaris it was greater than 100 µg/mL; in the experiment on Escherichia coli it was greater than 100 µg/mL.
Take `CCCCCCCCCCC(=O)O[C@H](CC(=O)OCCCCCCC(F)(F)C(F)(F)C(F)(F)C(F)(F)F)C[N+](C)(C)C.[Cl-]`: the MIC against Staphylococcus aureus was 12.5 µg/mL; in the experiment with Aspergillus fumigatus it was 25 µg/mL; against Candida albicans, 12.5 µg/mL; against Aspergillus niger, 12.5 µg/mL; against Proteus vulgaris, greater than 100 µg/mL; against Saccharomyces cerevisiae, 12.5 µg/mL. Moreover, the figures for the minimal inhibitory concentration (MIC) in the experiment on Mucor mucedo and with Escherichia coli were 50 µg/mL and greater than 100 µg/mL, respectively.
For `CCCCCCCCCCCOC(=O)C[C@H](C[N+](C)(C)C)OC(=O)CCCCCCC.[Cl-]`, the MIC in the experiment with Enterococcus faecalis was 3.12 µg/mL; in the experiment with Staphylococcus aureus, 3.12 µg/mL; against Proteus vulgaris it was greater than 100 µg/mL; in the experiment with Saccharomyces cerevisiae it was greater than 100 µg/mL; against Escherichia coli it was 25 µg/mL.
With `CCCCCCCCCCCCOC(=O)C[C@H](C[N+](C)(C)C)OC(=O)CC(C)C.[Cl-]`, the MIC was 3.12 µg/mL against Enterococcus faecalis; 3.12 µg/mL with Staphylococcus aureus; greater than 100 µg/mL in the experiment with Proteus vulgaris; 1.56 µg/mL against Saccharomyces cerevisiae; 100 µg/mL against Escherichia coli.
For `CCCCCCCCCCCCOC(=O)C[C@H](C[N+](C)(C)C)OC(=O)C(C)C.[Cl-]`, the MIC with Enterococcus faecalis was 3.12 µg/mL; in the experiment on Staphylococcus aureus, 6.25 µg/mL; against Proteus vulgaris, 100 µg/mL; in the experiment with Escherichia coli, 25 µg/mL.
`CCCCCCCOC(=O)C[C@H](C[N+](C)(C)C)OC(=O)CCCCCCCCCBr.[Cl-]`: the MIC came out at 3.12 µg/mL against Enterococcus faecalis; 3.12 µg/mL with Staphylococcus aureus; 6.25 µg/mL in the experiment on Aspergillus fumigatus; 3.12 µg/mL with Candida albicans; 6.25 µg/mL with Aspergillus niger; 100 µg/mL against Proteus vulgaris. The MIC was greater than 100 µg/mL in the experiment with Saccharomyces cerevisiae, 25 µg/mL against Mucor mucedo and 50 µg/mL with Escherichia coli.
On to `CCCCCCCCCCCCCOC(=O)C[C@H](C[N+](C)(C)C)OC(=O)CC(C)C.[Cl-]`, for which the minimum inhibitory concentration (MIC) against Enterococcus faecalis was found to be 1.56 µg/mL; in the experiment with Staphylococcus aureus, 3.12 µg/mL; against Proteus vulgaris, 100 µg/mL; in the experiment on Escherichia coli, 100 µg/mL.
Regarding `CCCCCCCCCCCCCCCCOC(=O)C[C@H](C[N+](C)(C)C)OC(=O)CC(C)C.[Cl-]`, the MIC against Enterococcus faecalis was 3.12 µg/mL; against Staphylococcus aureus, 6.25 µg/mL; with Proteus vulgaris, greater than 100 µg/mL; against Saccharomyces cerevisiae it was 3.12 µg/mL; in the experiment on Escherichia coli, greater than 100 µg/mL.
With `CCCCCCCCCCCOC(=O)C[C@H](C[N+](C)(C)C)OC(=O)CC(C)C.[Cl-]`, the MIC was found to be 3.12 µg/mL in the experiment on Enterococcus faecalis, 6.25 µg/mL in the experiment on Staphylococcus aureus, 50 µg/mL in the experiment with Proteus vulgaris and 25 µg/mL with Escherichia coli.
Take `CCCCCCCCCCCOC(=O)C[C@H](C[N+](C)(C)C)OC(=O)CCCCCCCCCC.[Cl-]`: the MIC against Enterococcus faecalis is 3.12 µg/mL; with Staphylococcus aureus, greater than 100 µg/mL; in the experiment with Proteus vulgaris, greater than 100 µg/mL; with Saccharomyces cerevisiae it was greater than 100 µg/mL; with Escherichia coli, greater than 100 µg/mL.
Turning to `CCCCCCCCCCCCCOC(=O)C[C@H](C[N+](C)(C)C)OC(=O)CCCCCC.[Cl-]`, the minimum inhibitory concentration (MIC) in the experiment with Enterococcus faecalis was 3.12 µg/mL; in the experiment with Staphylococcus aureus, 6.25 µg/mL; in the experiment with Proteus vulgaris, greater than 100 µg/mL; against Escherichia coli, greater than 100 µg/mL.
For the compound `CCCCCCCCCCCC(=O)O[C@H](CC(=O)OCCC(F)(F)C(F)(F)C(F)(F)C(F)(F)C(F)(F)C(F)(F)F)C[N+](C)(C)C.[Cl-]`, the MIC in the experiment on Enterococcus faecalis, with Staphylococcus aureus, in the experiment on Aspergillus fumigatus, against Candida albicans, against Aspergillus niger and in the experiment on Proteus vulgaris was greater than 100 µg/mL in each case. In addition, the MIC in the experiment on Saccharomyces cerevisiae, against Mucor mucedo and in the experiment with Escherichia coli was greater than 100 µg/mL each time.
For the compound `CCCCCCCOC(=O)C[C@H](C[N+](C)(C)C)OC(=O)CCOc1ccccc1.[Cl-]`, the MIC against Enterococcus faecalis, with Staphylococcus aureus, against Aspergillus fumigatus, against Candida albicans, in the experiment with Aspergillus niger and against Proteus vulgaris was greater than 100 µg/mL each time. Besides, the MIC with Saccharomyces cerevisiae, in the experiment on Mucor mucedo and against Escherichia coli was greater than 100 µg/mL each time.
Turning to `CCCCCCCCCCCCCOC(=O)C[C@H](C[N+](C)(C)C)OC(=O)C(C)CCCC.[Cl-]` (stereo partly specified), the MIC in the experiment with Enterococcus faecalis was 6.25 µg/mL; against Staphylococcus aureus it was 6.25 µg/mL; against Proteus vulgaris, greater than 100 µg/mL; with Escherichia coli it was greater than 100 µg/mL.
Regarding `CCCCCCCCCCCOC(=O)C[C@H](C[N+](C)(C)C)OC(=O)CCCBr.[Cl-]`, the MIC is 3.12 µg/mL against Enterococcus faecalis; 6.25 µg/mL against Staphylococcus aureus; 12.5 µg/mL with Aspergillus fumigatus; 3.12 µg/mL against Candida albicans; 12.5 µg/mL against Aspergillus niger; 100 µg/mL in the experiment on Proteus vulgaris. Besides, the MIC against Saccharomyces cerevisiae is 3.12 µg/mL; in the experiment on Mucor mucedo, 25 µg/mL; against Escherichia coli it was 50 µg/mL.
`CCCCCCCCCCCOC(=O)C[C@@H](O)C[N+](C)(C)C.[Cl-]`: the MIC was 25 µg/mL against Enterococcus faecalis; 12.5 µg/mL against Staphylococcus aureus; greater than 100 µg/mL against Aspergillus fumigatus; greater than 100 µg/mL against Candida albicans; greater than 100 µg/mL in the experiment with Aspergillus niger; greater than 100 µg/mL with Proteus vulgaris. Besides, the MIC in the experiment on Saccharomyces cerevisiae, against Mucor mucedo and against Escherichia coli was greater than 100 µg/mL each time.
As to `CCCCCCCCCCOC(=O)C[C@H](C[N+](C)(C)C)OC(=O)CC(C)C.[Cl-]`, the MIC in the experiment on Enterococcus faecalis is 6.25 µg/mL; with Staphylococcus aureus, 12.5 µg/mL; in the experiment with Aspergillus fumigatus, 50 µg/mL; in the experiment on Candida albicans it was 3.12 µg/mL; against Aspergillus niger it was 25 µg/mL; in the experiment with Proteus vulgaris it was greater than 100 µg/mL. Further, the MIC worked out at 3.12 µg/mL against Saccharomyces cerevisiae, 100 µg/mL in the experiment on Mucor mucedo and 50 µg/mL against Escherichia coli.
Consider `CCCCCCCCCCCCCCCCOC(=O)C[C@@H](O)C[N+](C)(C)C.[Cl-]`, for which the MIC with Enterococcus faecalis is 3.12 µg/mL; with Staphylococcus aureus, 6.25 µg/mL; in the experiment on Aspergillus fumigatus it was 6.25 µg/mL; in the experiment with Candida albicans, 6.25 µg/mL; with Aspergillus niger, 3.12 µg/mL; in the experiment with Proteus vulgaris it was greater than 100 µg/mL. The MIC is greater than 100 µg/mL in the experiment on Saccharomyces cerevisiae, 6.25 µg/mL in the experiment on Mucor mucedo and greater than 100 µg/mL in the experiment with Escherichia coli.
Consider `CCCCCCCCCCCOC(=O)C[C@H](C[N+](C)(C)C)OC(=O)CCC(C)C.[Cl-]`, for which the MIC in the experiment with Enterococcus faecalis is 1.56 µg/mL; in the experiment with Staphylococcus aureus it was 3.12 µg/mL; with Proteus vulgaris, greater than 100 µg/mL; against Escherichia coli, 25 µg/mL.
`CCCCCCCCCCCOC(=O)C[C@H](C[N+](C)(C)C)OC(=O)CCCCCC.[Cl-]`: the MIC against Enterococcus faecalis stood at 1.56 µg/mL; against Staphylococcus aureus, 3.12 µg/mL; against Aspergillus fumigatus it was 3.12 µg/mL; with Candida albicans, 3.12 µg/mL; in the experiment with Aspergillus niger, 3.12 µg/mL; with Proteus vulgaris, 100 µg/mL. The MIC with Saccharomyces cerevisiae came to 3.12 µg/mL; against Mucor mucedo, 6.25 µg/mL; against Escherichia coli it was 25 µg/mL.
`CC(C)CC(=O)O[C@H](CC(=O)OCCCCCCCCCCCBr)C[N+](C)(C)C.[Cl-]`: the MIC against Enterococcus faecalis was determined as 6.25 µg/mL; with Staphylococcus aureus it was 12.5 µg/mL; in the experiment with Aspergillus fumigatus it was 25 µg/mL; in the experiment on Candida albicans, 6.25 µg/mL; with Aspergillus niger, 50 µg/mL; with Proteus vulgaris, 100 µg/mL. In addition, the MIC in the experiment with Saccharomyces cerevisiae is greater than 100 µg/mL; with Mucor mucedo it was 50 µg/mL; with Escherichia coli, 100 µg/mL.
As for `CCCCCCCCOC(=O)C[C@H](C[N+](C)(C)C)OC(=O)CCCCCCCC.[Cl-]`, the MIC with Enterococcus faecalis stood at 3.12 µg/mL; in the experiment on Staphylococcus aureus, 3.12 µg/mL; with Aspergillus fumigatus, 12.5 µg/mL; in the experiment with Candida albicans, 3.12 µg/mL; with Aspergillus niger it was 6.25 µg/mL; against Proteus vulgaris, 50 µg/mL. In addition, the values for the MIC in the experiment on Saccharomyces cerevisiae, in the experiment with Mucor mucedo and with Escherichia coli were 3.12 µg/mL, 25 µg/mL and 25 µg/mL, respectively.

Source of the values: ChEMBL document CHEMBL1131640, “L-carnitine esters as "soft", broad-spectrum antimicrobial amphiphiles” (J Med Chem, 1998).
